{"source": "PubChem BioAssay AID1385", "about": "(PCMD, 2008)", "note": "Among all 200,000 compounds or so, about 170 (0.085%) were called active.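 How the source made its calls: active means inhibition above 40% at the single screening dose; inactive means the rest.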 This excerpt belongs to a sample that is enriched for actives."}
{"biological_target": "DNA repair protein RAD51 homolog 1 (Homo sapiens) (UniProt Q06609)", "sequence (Q06609 whole entry, looked up)": "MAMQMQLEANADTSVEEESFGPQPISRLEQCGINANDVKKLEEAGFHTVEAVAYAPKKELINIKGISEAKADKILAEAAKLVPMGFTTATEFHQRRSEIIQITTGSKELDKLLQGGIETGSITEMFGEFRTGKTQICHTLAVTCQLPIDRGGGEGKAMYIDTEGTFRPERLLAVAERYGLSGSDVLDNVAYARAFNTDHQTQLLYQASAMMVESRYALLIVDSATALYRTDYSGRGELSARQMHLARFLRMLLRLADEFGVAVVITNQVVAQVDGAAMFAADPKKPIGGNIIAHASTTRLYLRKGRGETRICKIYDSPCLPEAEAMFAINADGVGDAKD", "assay": "blockers of RAD51-mediated homologous recombination – biochemical, fluorescence, primary screen (AID 1385);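 further: 0% = DMSO control wells and 100% = blanks with heterologous ssDNA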", "conditions": "hRad51 DNA strand exchange, fluorescence dequenching; at 10 µM; active compounds read high", "in_short": "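Test system: preformed human Rad51 ssDNA filaments. Compound dosing: single dose, 10 µM final compound. Incubation: filaments 15 min 37 °C, then compound 30 min. Technique: FRET fluorescence dequenching, excitation 485 nm, emission 520 nm. Read-out basis: percent inhibition from fluorescence, normalised to plate control and blank means. Benchmarks: plate controls and plate blanks.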"}
{"smiles": "COC(=O)[C@H](CC(C)C)NC(=O)N1CCCCC1C", "note": "(stereo partly drawn)", "inhibition": "-6.96% (inactive)"}
{"smiles": "COC(=O)c1sccc1NC(=O)CC1C(=O)NCCN1C(=O)Nc1ccc(F)cc1F", "note": "(stereo not drawn)", "inhibition": "1.89% (inactive)"}
{"smiles": "CC(=O)N/C(=C\\c1ccc(F)cc1)C(=O)NC(Cc1ccccc1)C(=O)O", "note": "(stereo not drawn)", "inhibition": "5.67% (inactive)"}
{"smiles": "CCOC(=O)c1c(N)sc2c1CCCC2=O", "inhibition": "10.5% (inactive)"}
{"smiles": "CNC1(c2nnnn2-c2c(C)cccc2C)CCOC(C)(C)C1", "note": "(stereo not drawn)", "inhibition": "5.82% (inactive)"}
{"smiles": "NCC(=O)c1cccc2ccc[n+]([O-])c12", "inhibition": "-0.26% (inactive)"}
{"smiles": "CCN(CC)CCOc1ccc2c(c1)C(=NNC(=O)c1ccccn1)c1cc(OCCN(CC)CC)ccc1-2", "inhibition": "99% (active)"}
{"smiles": "Cc1nc2cc(NC(=O)Nc3cccc(F)c3)ccc2n1C", "inhibition": "2.24% (inactive)"}
{"smiles": "COc1ccccc1/C=C/C=N/NC(=O)CN1CCN(Cc2ccccc2)CC1", "inhibition": "-30.5% (inactive)"}
{"smiles": "CC(C)(C)c1cc(C(=O)NN)n(Cc2ccc(Cl)cc2Cl)n1", "inhibition": "9.98% (inactive)"}
{"smiles": "CN1CCc2nc(SC(C(=O)O)c3ccccc3)c(C#N)c(-c3cccs3)c2C1", "note": "(stereo not drawn)", "inhibition": "-22.2% (inactive)"}
{"smiles": "Cc1c(NC(=O)CN2C(=O)C(=O)N(Cc3ccccc3)C2=O)c(=O)n(-c2ccccc2)n1C", "inhibition": "1.05% (inactive)"}
{"smiles": "CCOc1cc2c(Cl)ncnc2c(OCC)c1OCC", "inhibition": "-5.3% (inactive)"}
{"smiles": "O=C(Nc1ccccc1)C1CC(=O)n2c(nc3ccccc32)N1", "note": "(stereo not drawn)", "inhibition": "1.59% (inactive)"}
{"smiles": "O=C(CCl)Nc1cccc(CP(=O)(c2ccccc2)c2ccccc2)c1", "inhibition": "3.48% (inactive)"}
{"smiles": "S=c1nc2ccccc2c2nc(-c3cccnc3)[nH]n12", "inhibition": "1.9% (inactive)"}
{"smiles": "CC1CN(c2nc(Nc3ccccc3)nc(N)c2[N+](=O)[O-])CC(C)O1", "note": "(stereo not drawn)", "inhibition": "-23.5% (inactive)"}
{"smiles": "N#CC1=C(N)Oc2c(ccc3cccnc23)C1c1ccncc1", "note": "(stereo not drawn)", "inhibition": "12.7% (inactive)"}
{"smiles": "Nc1ccccc1C(=O)NC1CCCCNC1=O", "note": "(stereo not drawn)", "inhibition": "11.6% (inactive)"}
{"smiles": "O=[N+]([O-])C(=c1ccc2c(c1)N1C3=C(CCCC3)CC3CCCCC31N=2)[N+](=O)[O-]", "note": "(stereo not drawn)", "inhibition": "-20.4% (inactive)"}
{"smiles": "COc1ccc(NC(=O)CSc2ncnc3[nH]ncc23)cc1", "inhibition": "-5.26% (inactive)"}
{"smiles": "O=C(O)c1ccc(/C=N/Nc2nc(N3CCCCC3)nc(N3CCCCC3)n2)cc1", "inhibition": "8.17% (inactive)"}
{"smiles": "Cn1c(=O)c2c(-c3cccc(Br)c3)c(C#N)c(N)nc2n(C)c1=O", "inhibition": "4.26% (inactive)"}
{"smiles": "COc1cccc(CC(=O)Nc2ccc(-c3csc(C)n3)cc2)c1", "inhibition": "6% (inactive)"}
{"smiles": "O=C(NC1C2CC3CC(C2)CC1C3)c1ccc(N2CCNCC2)c([N+](=O)[O-])c1", "note": "(stereo not drawn)", "inhibition": "-5.43% (inactive)"}
{"smiles": "Cn1cnc(S(=O)(=O)Nc2ccc3c(c2)OCCO3)c1", "inhibition": "10.8% (inactive)"}
{"smiles": "CNC(=O)c1csc(Cc2c(Cl)sc3ccc(Cl)cc23)n1", "inhibition": "5.52% (inactive)"}
{"smiles": "COc1ccc(Cc2nnc(NS(=O)(=O)Cc3ccccc3)s2)cc1", "inhibition": "-0.75% (inactive)"}
{"smiles": "CCSC1=NCCN1C(=O)c1ccc(S(=O)(=O)N(CC)CC)cc1", "inhibition": "40.5% (active)"}
{"smiles": "O=C(Nc1cccc2c1N(C(=O)c1ccco1)CCC2)c1ccco1", "inhibition": "15.4% (inactive)"}
{"smiles": "COCc1cc(=O)[nH]c(-c2ccc(C(F)(F)F)cc2)n1", "inhibition": "7.88% (inactive)"}
{"smiles": "CCCOc1ccc(Cl)cc1Nc1nc(NCCO)nc(N2CCCC2)n1", "inhibition": "6.75% (inactive)"}
{"smiles": "Cc1onc(-c2c(Cl)cccc2Cl)c1C(=O)NNC(=O)c1c(-c2c(Cl)cccc2Cl)noc1C", "inhibition": "9.44% (inactive)"}
{"smiles": "Cc1ccc(-c2cc(C(=O)NN)n[nH]2)o1", "inhibition": "8.49% (inactive)"}
{"smiles": "Cc1cccn2c(CNCC(C)Oc3cccnc3)c(C(=O)N3CCOCC3)nc12", "note": "(stereo not drawn)", "inhibition": "-2.58% (inactive)"}
{"smiles": "O=C1NNC(c2ccccc2)=N/C1=C\\c1ccc(Cl)cc1", "inhibition": "-17% (inactive)"}
{"smiles": "O=C(N/N=C/c1ccco1)c1csc2c1CCCC2", "inhibition": "7.09% (inactive)"}
{"smiles": "COc1ccc2nc(NC(=O)NC3CCCCC3)sc2c1", "inhibition": "-16.2% (inactive)"}
{"smiles": "CC1Cc2ccccc2N1CC(=O)Nc1ccc(S(N)(=O)=O)cc1", "note": "(stereo not drawn)", "inhibition": "-6.22% (inactive)"}
{"smiles": "Cc1ccc(NC(=O)C/C(N)=N/O)cc1Cl", "inhibition": "-4.43% (inactive)"}
{"smiles": "CSc1sc(C(=O)NNC(=O)c2ccc(Cl)cc2)c2c1C=CCC2", "inhibition": "-9.57% (inactive)"}
{"smiles": "O=C(CCNc1n[nH]c(=O)[nH]c1=O)N/N=C\\c1ccc(Br)cc1", "inhibition": "-0.51% (inactive)"}
{"smiles": "Cc1ccc(Nc2c3c(nc4ccccc24)CCC3)cc1", "inhibition": "16.7% (inactive)"}
{"smiles": "CC1(C)C2CC[C@]3(C)C(CC=C4[C@@H]5C[C@@](C)(CO)CC[C@]5(C(=O)O)CC[C@]43C)[C@@]2(C)CC[C@@H]1O", "note": "(stereo partly drawn)", "inhibition": "6.09% (inactive)"}
{"smiles": "Cc1cc(=O)oc2c(C(=O)c3ccccc3)c(OCC(N)=O)ccc12", "inhibition": "-5.93% (inactive)"}
{"smiles": "COC(=O)C1=C[C@@H](C(=O)OC)[C@@H]2C3=C(C(=O)[C@]2(C)NC(=O)c2ccccc2)[C@H](C)n2c(=O)n(C)c(=O)n2[C@@H]3C1", "inhibition": "-1.64% (inactive)"}
{"smiles": "COC(=O)c1ccc(C(NC(=O)OCc2ccccc2)/C(F)=C/[C@@H](C)C(=O)O)cc1", "note": "(stereo partly drawn)", "inhibition": "-2.27% (inactive)"}
{"smiles": "COc1ccc(NC(=O)C2=C(C)NC(=O)NC2c2ccccc2[N+](=O)[O-])cc1", "note": "(stereo not drawn)", "inhibition": "0.69% (inactive)"}
{"smiles": "Cn1c2c(c(=O)n(C)c1=O)C(c1cccc(F)c1)C(C#N)=C(N)O2", "note": "(stereo not drawn)", "inhibition": "1.62% (inactive)"}
{"smiles": "CCCc1ccc(C(=O)[C@@H]2[C@@H](C(C)=O)N3c4ccc(F)cc4C=C[C@@H]3[C@@]23C(=O)Nc2ccccc23)cc1", "inhibition": "10.1% (inactive)"}
{"smiles": "COC(=O)c1cc(C(=O)OCC(=O)Nc2cc(C)on2)cc([N+](=O)[O-])c1", "inhibition": "-19.8% (inactive)"}
{"smiles": "COc1ccc(NS(=O)(=O)c2ccc(N3CCOCC3)c(NC(=O)c3ccccc3Br)c2)cc1", "inhibition": "17% (inactive)"}
{"smiles": "Nc1ccccc1SC(C[N+](=O)[O-])c1ccccc1", "note": "(stereo not drawn)", "inhibition": "14.8% (inactive)"}
{"smiles": "CN(C)S(=O)(=O)c1ccc(C(=O)NCC(C)(C)N2CCOCC2)cc1", "inhibition": "-11.7% (inactive)"}
{"smiles": "COc1ccc(Cl)cc1S(=O)(=O)N1CCC(O)(c2ccc(Cl)cc2)CC1", "inhibition": "10.6% (inactive)"}
{"smiles": "COc1cc(N2C(=O)CC3(CCCC3)CC2=O)cc(OC)c1OC", "inhibition": "-3.47% (inactive)"}
{"smiles": "Cc1cc(N)n(-c2ccc(S(=O)(=O)N3CCCC3)cc2[N+](=O)[O-])n1", "inhibition": "4.97% (inactive)"}
{"smiles": "Cc1cccc(N2CCN(Cc3nc(C4CC4)no3)CC2)n1", "inhibition": "-8.44% (inactive)"}
{"smiles": "CCSC1=NCCN1S(=O)(=O)c1ccc(F)cc1", "inhibition": "-1.84% (inactive)"}
{"smiles": "S=C(NCCc1ccccc1)Nc1ccccc1", "inhibition": "15.1% (inactive)"}
{"smiles": "NNC(=O)c1cccc(COCC(F)(F)C(F)F)c1", "inhibition": "8.15% (inactive)"}
{"smiles": "CCCN(CCC)S(=O)(=O)c1ccc(C(=O)N2CC3CCC(CC3)C2)cc1", "inhibition": "4.87% (inactive)"}
{"smiles": "O=[N+]([O-])c1ccc(N/N=C/c2ccccc2)cc1", "inhibition": "-5.09% (inactive)"}
